Data as given in ChEMBL document CHEMBL4373657, “Derivatives of a new heterocyclic system - pyrano[3,4-c][1,2,4]triazolo[4,3-a]pyridines: synthesis, docking analysis and neurotropic activity” (Medchemcomm, 2019).
Calls of active or inactive are those of the source. No cut-off for these calls is given here.

Experiments:
Mus musculus [1] = assay: Anticonvulsant activity in mouse assessed as MES-induced tonic seizures at 10 to 100 mg/kg, ip administered 45 mins before electrical stimulation; type: functional, organism-based
Procedure, shortened: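 Mice, 8 per dose. Compounds given i.p. at 10, 25, 50, 75 or 100 mg kg–1 in carboxymethylcellulose/Tween-80 suspension, 45 min before maximal electroshock (50 mA, 0.2 s, 50 imp s–1); controls received emulsifier. Endpoint was prevention of the tonic-extensor phase.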

Mus musculus [2] = assay: Anticonvulsant activity in mouse assessed as proportion of animals displaying reduction in PTZ-induced clonic seizures at 50 mg/kg, ip administered 45 mins before PTZ stimulation relative to control; type: functional; set-up: scale not given: the % may be the effect or the level left
Procedure, shortened: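 Outbred mice (18–22 g), 8 per dose. Compounds given i.p. at 10–100 mg kg–1 as a carboxymethylcellulose/Tween-80 suspension, 45 min before s.c. pentylenetetrazole 90 mg kg–1; controls received emulsifier. Endpoint was prevention of clonic seizures. ED50 was derived by Litchfield–Wilcoxon probit analysis.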

[3] = Neurotoxicity in mouse assessed as myorelaxation at 50 to 100 mg/kg, ip measured for 2 mins by rotarod test; type: toxicity, organism-based; conditions: in vivo
Procedure, shortened: (§1)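 Mice dosed i.p. at 50–100 mg kg–1; reference drugs given at effective anticonvulsant doses. Mice were placed on a corrugated rubber-coated metal rod rotating at 5 rpm, and the number staying on for 2 min was counted. TD50 was derived by Litchfield–Wilcoxon probit analysis.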

Mus musculus [4] = assay: Anticonvulsant activity in mouse assessed as MES-induced […] seizures at 10 to 100 mg/kg, ip administered 45 mins before electrical stimulation; type: functional, organism-based
[5] = Neurotoxicity in mouse assessed as motor coordination at 50 to 100 mg/kg, ip by rotarod test; type: toxicity, organism-based; conditions: in vivo; procedure, shortened: as §1
[6] = Neurotoxicity in ip dosed mouse assessed as myorelaxation measured for 2 mins by rotarod test; type: toxicity, organism-based; conditions: in vivo
Procedure, shortened: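 Mice were placed on a corrugated rubber-coated metal rod rotating at 5 rpm, and the number staying on for 2 min was counted. TD50 was derived by Litchfield–Wilcoxon probit analysis.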

[7] = Neurotoxicity in ip dosed mouse assessed as maximum tolerated dose by rotarod test; type: toxicity, organism-based; conditions: in vivo
Procedure, shortened: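 Mice given compounds i.p. at […] to 1800 mg/kg to establish the maximal tolerated dose.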

SMILES: Cc1ccc(Nc2c(C#N)c3c(c4nnc(SCc5ccc([N+](=O)[O-])cc5)n24)COC(C)(C)C3)cc1
- Activity (Mus musculus [1]): inactive
- Activity (Mus musculus [2]): 40%
- Activity [3]: Non-Toxic
- Activity (Mus musculus [4]): inactive
- Activity [5]: Non-Toxic
- TD50 at 2 min [6]: > 500 mg/kg
- MTD [7]: 1200 mg/kg

SMILES: CC1(C)Cc2c(C#N)c(Nc3ccccc3)n3c(SCC(=O)c4ccc([N+](=O)[O-])cc4)nnc3c2CO1
- Activity (Mus musculus [1]): inactive
- Activity (Mus musculus [2]): 40%
- Activity [3]: Non-Toxic
- Activity (Mus musculus [4]): inactive
- Activity [5]: Non-Toxic
- TD50 at 2 min [6]: > 520 mg/kg
- MTD [7]: 1250 mg/kg

SMILES: CC1(C)Cc2c(C#N)c(Nc3ccccc3)n3c(SCC(=O)c4ccc(Cl)cc4)nnc3c2CO1
- Activity (Mus musculus [1]): inactive
- Activity (Mus musculus [2]): 20%
- Activity [3]: Non-Toxic
- Activity (Mus musculus [4]): inactive
- Activity [5]: Non-Toxic
- TD50 at 2 min [6]: > 500 mg/kg
- MTD [7]: 1150 mg/kg

SMILES: Cc1cccc(NC(=O)CSc2nnc3c4c(c(C#N)c(Nc5ccccc5)n23)CC(C)(C)OC4)c1
- Activity (Mus musculus [1]): inactive
- Activity (Mus musculus [2]): 20%
- Activity [3]: Non-Toxic
- Activity (Mus musculus [4]): inactive
- Activity [5]: Non-Toxic
- TD50 at 2 min [6]: > 500 mg/kg
- MTD [7]: 1300 mg/kg

SMILES: Cc1ccc(Nc2c(C#N)c3c(c4nnc(SCC(=O)c5ccc([N+](=O)[O-])cc5)n24)COC(C)(C)C3)cc1
- Activity (Mus musculus [1]): inactive
- Activity (Mus musculus [2]): 40%
- Activity [3]: Non-Toxic
- Activity (Mus musculus [4]): inactive
- Activity [5]: Non-Toxic
- TD50 at 2 min [6]: > 500 mg/kg
- MTD [7]: 1250 mg/kg

SMILES: CCCCN(CCCC)C(=O)CSc1nnc2c3c(c(C#N)c(Nc4ccccc4)n12)CC(C)(C)OC3
- Activity (Mus musculus [1]): inactive
- Activity (Mus musculus [2]): 20%
- Activity [3]: Non-Toxic
- Activity (Mus musculus [4]): inactive
- Activity [5]: Non-Toxic
- TD50 at 2 min [6]: > 500 mg/kg
- MTD [7]: 1000 mg/kg

SMILES: COc1cccc(NC(=O)CSc2nnc3c4c(c(C#N)c(Nc5ccc(C)cc5)n23)CC(C)(C)OC4)c1
- Activity (Mus musculus [1]): inactive
- Activity (Mus musculus [2]): 40%
- Activity [3]: Non-Toxic
- Activity (Mus musculus [4]): inactive
- Activity [5]: Non-Toxic
- TD50 at 2 min [6]: > 500 mg/kg
- MTD [7]: 1100 mg/kg

SMILES: Cc1ccc(Nc2c(C#N)c3c(c4nnc(SCc5ccccc5Cl)n24)COC(C)(C)C3)cc1
- Activity (Mus musculus [1]): inactive
- Activity (Mus musculus [2]): 40%
- Activity [3]: Non-Toxic
- Activity (Mus musculus [4]): inactive
- Activity [5]: Non-Toxic
- TD50 at 2 min [6]: > 500 mg/kg
- MTD [7]: 1350 mg/kg

SMILES: COc1ccc(NC(=O)CSc2nnc3c4c(c(C#N)c(Nc5ccc(C)cc5)n23)CC(C)(C)OC4)cc1
- Activity (Mus musculus [1]): inactive
- Activity (Mus musculus [2]): 40%
- Activity [3]: Non-Toxic
- Activity (Mus musculus [4]): inactive
- Activity [5]: Non-Toxic
- TD50 at 2 min [6]: > 500 mg/kg
- MTD [7]: 1250 mg/kg

SMILES: CC1(C)Cc2c(C#N)c(Nc3ccccc3)n3c(SCC(=O)Nc4ccc(Cl)c(Cl)c4)nnc3c2CO1
- Activity (Mus musculus [1]): inactive
- Activity (Mus musculus [2]): 20%
- Activity [3]: Non-Toxic
- Activity (Mus musculus [4]): inactive
- Activity [5]: Non-Toxic
- TD50 at 2 min [6]: > 500 mg/kg
- MTD [7]: 1150 mg/kg
